Drawing on ChEMBL document CHEMBL1137530, “The discovery of substituted 4-(3-hydroxyanilino)-quinolines as potent RET kinase inhibitors” (Bioorg Med Chem Lett, 2007), this text covers IC50, Activity and ED50 for 19 compounds.

pIC50: −log10 of the molar value. Calls of active or inactive are those of the source. No cut-off for these calls is given here.

In test [1] the target is T1, Proto-oncogene tyrosine-protein kinase receptor Ret (Homo sapiens, UniProt P07949). As to the kind of experiment: Inhibition of RET kinase in Sf9 cells. Type of test: cell-based.
T1 sequence (P07949 whole entry, the tested form may be a part, canonical isoform): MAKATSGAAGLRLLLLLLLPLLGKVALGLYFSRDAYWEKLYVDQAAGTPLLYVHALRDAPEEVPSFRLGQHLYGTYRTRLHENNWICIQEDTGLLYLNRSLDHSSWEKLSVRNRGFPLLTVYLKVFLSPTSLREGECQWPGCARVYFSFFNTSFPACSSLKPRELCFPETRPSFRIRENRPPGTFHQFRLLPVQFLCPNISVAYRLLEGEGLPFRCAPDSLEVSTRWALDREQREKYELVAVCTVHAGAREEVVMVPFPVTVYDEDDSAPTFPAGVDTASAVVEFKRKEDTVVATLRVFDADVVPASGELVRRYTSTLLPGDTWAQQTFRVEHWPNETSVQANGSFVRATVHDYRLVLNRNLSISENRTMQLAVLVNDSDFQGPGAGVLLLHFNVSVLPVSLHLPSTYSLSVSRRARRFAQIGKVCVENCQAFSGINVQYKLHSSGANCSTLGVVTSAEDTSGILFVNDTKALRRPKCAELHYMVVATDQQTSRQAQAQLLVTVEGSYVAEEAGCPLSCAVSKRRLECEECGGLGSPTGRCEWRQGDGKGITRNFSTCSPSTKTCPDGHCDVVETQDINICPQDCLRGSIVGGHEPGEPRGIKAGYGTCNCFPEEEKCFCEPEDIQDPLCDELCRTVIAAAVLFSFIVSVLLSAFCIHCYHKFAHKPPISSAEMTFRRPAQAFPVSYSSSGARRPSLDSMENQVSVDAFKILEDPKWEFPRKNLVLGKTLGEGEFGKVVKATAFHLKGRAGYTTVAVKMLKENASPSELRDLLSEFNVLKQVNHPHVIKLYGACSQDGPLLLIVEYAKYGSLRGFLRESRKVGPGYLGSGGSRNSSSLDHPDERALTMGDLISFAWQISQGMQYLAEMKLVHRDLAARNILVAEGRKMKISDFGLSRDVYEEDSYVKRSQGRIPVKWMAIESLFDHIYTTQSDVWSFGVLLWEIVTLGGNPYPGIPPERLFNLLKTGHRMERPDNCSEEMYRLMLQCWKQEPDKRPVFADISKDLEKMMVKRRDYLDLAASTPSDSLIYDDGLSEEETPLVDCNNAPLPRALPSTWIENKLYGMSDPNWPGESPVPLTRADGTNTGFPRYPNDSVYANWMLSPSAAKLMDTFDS
Test [2] has as its target T1, Proto-oncogene tyrosine-protein kinase receptor Ret. Briefly: Inhibition of RET kinase expressed in Sf9 cells at 5000 nm. An outline of the steps: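 RET kinase domain (intracellular aa 713–1072, short isoform), expressed in Sf9 insect cells and Ni-purified. 100 ng enzyme was screened at a single 5000 nM concentration, in triplicate. Reaction: MOPS pH 7.4, MgCl2, ATP (100 µM stock) plus [γ-33P]ATP 1 µCi, and poly(Glu-Tyr) substrate, 30 min at room temperature. Stopped with 0.5% H3PO4, filtered on phosphocellulose, read as scintillation cpm (mean of three).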

The target of test [3] is Angiopoietin-1 receptor (Homo sapiens) (UniProt Q02763). As to the kind of experiment: Inhibitory of TIE2.
Angiopoietin-1 receptor (Homo sapiens), sequence (Q02763 whole entry): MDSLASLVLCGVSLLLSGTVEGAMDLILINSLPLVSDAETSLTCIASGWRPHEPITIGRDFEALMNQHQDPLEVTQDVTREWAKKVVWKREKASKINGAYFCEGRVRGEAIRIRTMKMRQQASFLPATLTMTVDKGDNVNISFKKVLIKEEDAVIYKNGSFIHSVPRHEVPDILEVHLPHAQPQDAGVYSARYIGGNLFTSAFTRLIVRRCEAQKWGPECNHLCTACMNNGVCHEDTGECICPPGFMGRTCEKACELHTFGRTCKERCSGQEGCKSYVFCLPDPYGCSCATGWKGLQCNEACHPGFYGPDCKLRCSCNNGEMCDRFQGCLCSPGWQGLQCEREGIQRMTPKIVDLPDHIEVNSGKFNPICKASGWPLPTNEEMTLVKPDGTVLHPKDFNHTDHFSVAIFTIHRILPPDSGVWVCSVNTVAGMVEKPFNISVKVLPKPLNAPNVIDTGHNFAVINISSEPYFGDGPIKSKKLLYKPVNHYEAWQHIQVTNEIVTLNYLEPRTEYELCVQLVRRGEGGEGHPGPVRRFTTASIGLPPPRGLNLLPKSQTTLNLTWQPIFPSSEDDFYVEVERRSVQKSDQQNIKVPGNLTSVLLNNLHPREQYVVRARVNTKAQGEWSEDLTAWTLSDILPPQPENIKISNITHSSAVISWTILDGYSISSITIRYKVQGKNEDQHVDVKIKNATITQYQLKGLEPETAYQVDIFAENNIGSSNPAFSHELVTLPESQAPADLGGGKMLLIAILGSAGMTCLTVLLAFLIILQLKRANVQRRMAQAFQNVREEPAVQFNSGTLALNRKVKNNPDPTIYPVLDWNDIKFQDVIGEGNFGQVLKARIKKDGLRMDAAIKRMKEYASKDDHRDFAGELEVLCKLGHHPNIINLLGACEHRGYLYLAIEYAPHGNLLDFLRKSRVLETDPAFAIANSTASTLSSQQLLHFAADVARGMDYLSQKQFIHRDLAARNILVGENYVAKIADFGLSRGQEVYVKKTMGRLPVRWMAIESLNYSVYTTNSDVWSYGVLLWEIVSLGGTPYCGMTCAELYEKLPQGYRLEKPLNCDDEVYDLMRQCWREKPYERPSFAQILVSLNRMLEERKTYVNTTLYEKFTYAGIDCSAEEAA
Test [4] has as its target Vascular endothelial growth factor receptor 2 (Homo sapiens) (UniProt P35968). Briefly: Inhibitory of VEGFR2.
For test [5], the target named is Proto-oncogene tyrosine-protein kinase Src (Homo sapiens) (UniProt P12931). Briefly: Inhibitory of c-SRC.
Proto-oncogene tyrosine-protein kinase Src (Homo sapiens), sequence (P12931 2-536 limits assumed): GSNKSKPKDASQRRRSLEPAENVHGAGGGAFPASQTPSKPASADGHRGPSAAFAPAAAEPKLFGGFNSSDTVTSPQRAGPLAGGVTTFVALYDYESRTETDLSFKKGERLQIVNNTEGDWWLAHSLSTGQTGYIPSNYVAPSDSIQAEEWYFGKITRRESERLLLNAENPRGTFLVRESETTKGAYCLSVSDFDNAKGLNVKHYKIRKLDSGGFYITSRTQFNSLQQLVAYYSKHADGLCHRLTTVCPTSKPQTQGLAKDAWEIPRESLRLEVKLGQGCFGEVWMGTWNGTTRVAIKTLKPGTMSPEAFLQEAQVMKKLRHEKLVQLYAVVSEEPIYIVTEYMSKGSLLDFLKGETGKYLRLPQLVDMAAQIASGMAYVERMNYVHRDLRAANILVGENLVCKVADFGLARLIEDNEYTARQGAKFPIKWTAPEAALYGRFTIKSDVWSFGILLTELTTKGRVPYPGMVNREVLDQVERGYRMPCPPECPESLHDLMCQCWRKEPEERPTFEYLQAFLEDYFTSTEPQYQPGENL
The target in test [6] is Tyrosine-protein kinase Lyn (Homo sapiens) (UniProt P07948). As to the kind of experiment: Inhibitory of lyn.
Tyrosine-protein kinase Lyn (Homo sapiens), sequence (P07948 2-512 limits assumed): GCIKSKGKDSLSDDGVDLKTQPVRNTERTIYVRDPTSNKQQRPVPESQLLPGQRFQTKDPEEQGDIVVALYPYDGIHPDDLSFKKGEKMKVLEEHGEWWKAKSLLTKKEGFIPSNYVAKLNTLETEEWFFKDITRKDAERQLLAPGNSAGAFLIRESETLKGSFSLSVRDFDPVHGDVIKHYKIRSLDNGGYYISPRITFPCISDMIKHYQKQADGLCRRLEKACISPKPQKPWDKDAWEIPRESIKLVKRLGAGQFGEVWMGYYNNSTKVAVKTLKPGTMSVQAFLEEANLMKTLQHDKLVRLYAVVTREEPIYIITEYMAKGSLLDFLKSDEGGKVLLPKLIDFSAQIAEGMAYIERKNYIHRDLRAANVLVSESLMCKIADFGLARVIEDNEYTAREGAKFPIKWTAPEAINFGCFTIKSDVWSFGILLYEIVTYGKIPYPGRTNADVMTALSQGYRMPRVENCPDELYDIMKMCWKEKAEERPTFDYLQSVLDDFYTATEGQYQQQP
The next test concerns SK-N-MC. Briefly: Inhibition of chimeric human EGFR/RET kinase expressed in SK-N-MC cells after 1 hr by Western blotting. It is filed as cell-based. For orientation: A western blot detects proteins with antibodies after separation by electrophoresis.

One may read the pIC50 as the negative decadic logarithm of the IC50, by convention in mol/L.

Vascular endothelial growth factor receptor 2 (Homo sapiens), sequence (P35968 whole entry): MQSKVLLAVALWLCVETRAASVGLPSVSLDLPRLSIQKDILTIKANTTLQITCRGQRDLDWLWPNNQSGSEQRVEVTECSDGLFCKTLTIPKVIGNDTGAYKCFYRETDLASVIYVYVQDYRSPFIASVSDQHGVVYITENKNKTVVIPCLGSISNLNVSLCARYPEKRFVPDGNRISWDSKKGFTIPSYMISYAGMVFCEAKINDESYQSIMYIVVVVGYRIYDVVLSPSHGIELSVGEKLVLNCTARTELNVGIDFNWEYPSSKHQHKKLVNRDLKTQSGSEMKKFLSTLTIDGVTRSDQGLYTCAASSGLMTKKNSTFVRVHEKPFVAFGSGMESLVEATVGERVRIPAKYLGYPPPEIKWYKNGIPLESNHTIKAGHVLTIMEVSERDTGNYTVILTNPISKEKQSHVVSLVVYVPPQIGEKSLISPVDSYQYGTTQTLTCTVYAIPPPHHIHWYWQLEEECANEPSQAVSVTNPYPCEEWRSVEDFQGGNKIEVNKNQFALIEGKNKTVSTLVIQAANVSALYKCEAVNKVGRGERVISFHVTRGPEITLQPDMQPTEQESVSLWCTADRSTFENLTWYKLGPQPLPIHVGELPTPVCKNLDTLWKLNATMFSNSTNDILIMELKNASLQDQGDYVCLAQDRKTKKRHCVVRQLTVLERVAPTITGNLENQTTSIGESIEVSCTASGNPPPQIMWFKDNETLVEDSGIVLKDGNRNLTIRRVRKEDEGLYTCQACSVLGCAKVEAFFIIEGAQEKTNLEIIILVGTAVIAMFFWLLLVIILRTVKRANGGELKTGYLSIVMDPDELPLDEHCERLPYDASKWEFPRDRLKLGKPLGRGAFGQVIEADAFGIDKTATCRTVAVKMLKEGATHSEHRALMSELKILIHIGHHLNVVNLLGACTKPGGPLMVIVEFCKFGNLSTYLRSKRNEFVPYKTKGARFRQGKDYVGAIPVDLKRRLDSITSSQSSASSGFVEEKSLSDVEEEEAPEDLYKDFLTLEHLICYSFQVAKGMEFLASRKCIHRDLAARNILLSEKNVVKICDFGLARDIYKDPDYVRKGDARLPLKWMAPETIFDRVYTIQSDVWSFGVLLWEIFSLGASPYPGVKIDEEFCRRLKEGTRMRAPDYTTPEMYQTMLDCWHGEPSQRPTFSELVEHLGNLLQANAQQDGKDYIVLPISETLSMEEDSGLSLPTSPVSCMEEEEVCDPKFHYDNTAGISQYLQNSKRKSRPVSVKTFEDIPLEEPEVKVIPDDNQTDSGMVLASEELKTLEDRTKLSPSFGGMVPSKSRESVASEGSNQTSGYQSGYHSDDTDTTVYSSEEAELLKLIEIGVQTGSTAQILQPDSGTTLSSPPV

Take `Oc1cc(Nc2ccnc3cc(-c4cc5ccccc5o4)ccc23)ccc1Br`: the negative logarithm of the IC50 (pIC50) in test [1] was 7.07.
Turning to `COc1cc2ncnc(Nc3ccc(Cl)c(O)c3)c2cc1OC`, the Activity in test [2] was determined as 298 cpm.
On to `Oc1cc(Nc2ccnc3cc(-c4ccc(CN5CCOCC5)o4)c(Cl)cc23)c(Cl)cc1F`, for which the negative logarithm of the IC50 (pIC50) in test [1] is below 6.00.
The compound `CS(=O)(=O)c1ccc2nccc(Nc3cc(O)c(F)cc3Cl)c2c1` returned an Activity in test [2] of 460 cpm.
For the compound `O=C1Nc2ccc3ncsc3c2/C1=C/Nc1ccc2c(c1)CS(=O)(=O)C2`, the Activity in test [2] turned out to be 428 cpm.
`Cc1ccc(O)cc1Nc1ccnc2ccc(S(=O)(=O)NCC3CC3)cc12` gave a pIC50 in test [1] of 7.05.
In turn, `Oc1cccc(Nc2c(Cl)cnc3cc(-c4cncs4)ccc23)c1` showed a pIC50 in test [1] of 7.00.
Consider `Cc1ccc(O)cc1Nc1ccnc2cc(-c3ccccn3)ccc12`, for which the negative logarithm of the IC50 (pIC50) in test [1] is 7.12.
For `Cc1ccc(O)cc1Nc1ccnc2ccc(C(=O)NC(C)C)cc12`, in test [1], the pIC50 is 7.02.
Still for that read-out and setting: in the case of `Cc1ccc(O)cc1Nc1cc(C(F)(F)F)nc2cc(-c3ccncc3)ccc12` it was below 6.00.
For `Cc1ccc(O)cc1Nc1ccnc2ccc(S(C)(=O)=O)cc12`, the result in test [3], in test [4], in test [5] and in test [6] was Active.
As to `Oc1cc(Nc2ccnc3cc(-c4cccc(CNCCN5CCOCC5)c4)ccc23)c(F)cc1Cl`, in test [1], the pIC50 is 7.12.
In test [1], `Oc1cccc(Nc2ccnc3cc(-c4ccccn4)ccc23)c1` gave a pIC50 of 8.22.
Same read-out and setting: with `OCc1nc(-c2ccc3c(Nc4cc(O)c(F)cc4Cl)ccnc3c2)cs1` the figure was 7.60.
In the case of `CN(C)S(=O)(=O)c1ccc(N/C=C2\C(=O)Nc3ccc4ncccc4c32)cc1`, in test [2], the Activity turned out to be 1210 cpm.
Take `NS(=O)(=O)c1ccc(-c2cnc3c(c2)/C(=C/c2cc(Br)c(O)c(Br)c2)C(=O)N3)cc1`: in test [2], the Activity amounted to 355 cpm.
Regarding `CS(=O)(=O)Cc1ccc(N/C=C2\C(=O)Nc3ccc4ncsc4c32)cc1`, the Activity in test [2] was 1310 cpm.
Turning to `Cc1ccc(O)cc1Nc1ccnc2cc(-c3csc(CN4CCOCC4)n3)c(S(C)(=O)=O)cc12`, the outcome in test [3], in test [4], in test [5] and in test [6] was Active. Also, the ED50 in the test on SK-N-MC amounted to 45 nM. The compound further showed a pIC50 in test [1] of 7.47.
On to `O=C1Nc2ccc3ncsc3c2/C1=C/c1c[nH]cn1`, for which the Activity in test [2] amounted to 950 cpm.
